Assay results as given in ChEMBL document CHEMBL4732182, “Design, synthesis and biological evaluation of 2-substituted-6-[(4-substituted-1-piperidyl)methyl]-1H-benzimidazoles as inhibitors of ebola virus infection” (Eur J Med Chem, 2021).
The source made the active and inactive calls. The rule behind the calls is not given here.

What was measured:
[1] = Cytotoxicity against human Huh-7 cells assessed as reduction in cell viability incubated for 3 days by cell-titer glo assay; assay type: cell-based; details: time 3 day
Outline: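 Huh7 cells received compound but no virus, in parallel with the infection assay. Viability was read by CellTiter-Glo luminescence. CC50 was derived from a 4-parameter fit to semi-log concentration-response curves.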

[2] = system: Ebolavirus; assay: Antiviral activity against Ebola virus infected in human HuH7 cells assessed as reduction in viral infection pretreated for 2 hrs followed by viral infection and measured after 3 days by ZsGreen fluorescence assay; assay type: functional, organism-based; details: Orthoebolavirus, Huh-7
[3] = Selectivity index, ratio of CC50 for human Huh-7 cells to EC50 for Ebola virus infected in human HuH7 cells; assay type: toxicity, cell-based; details: read-out: Ratio CC50/EC50
[4] = target: T1, NPC intracellular cholesterol transporter 1 (Homo sapiens) (UniProt O15118); assay: Inhibition of NPC1 in human HeLa cells assessed as increase in cholesterol accumulation in subcellular localization at 5 uM incubated for 24 hrs by filipin-staining based immunofluorescence assay; assay type: cell-based
T1 sequence (whole entry): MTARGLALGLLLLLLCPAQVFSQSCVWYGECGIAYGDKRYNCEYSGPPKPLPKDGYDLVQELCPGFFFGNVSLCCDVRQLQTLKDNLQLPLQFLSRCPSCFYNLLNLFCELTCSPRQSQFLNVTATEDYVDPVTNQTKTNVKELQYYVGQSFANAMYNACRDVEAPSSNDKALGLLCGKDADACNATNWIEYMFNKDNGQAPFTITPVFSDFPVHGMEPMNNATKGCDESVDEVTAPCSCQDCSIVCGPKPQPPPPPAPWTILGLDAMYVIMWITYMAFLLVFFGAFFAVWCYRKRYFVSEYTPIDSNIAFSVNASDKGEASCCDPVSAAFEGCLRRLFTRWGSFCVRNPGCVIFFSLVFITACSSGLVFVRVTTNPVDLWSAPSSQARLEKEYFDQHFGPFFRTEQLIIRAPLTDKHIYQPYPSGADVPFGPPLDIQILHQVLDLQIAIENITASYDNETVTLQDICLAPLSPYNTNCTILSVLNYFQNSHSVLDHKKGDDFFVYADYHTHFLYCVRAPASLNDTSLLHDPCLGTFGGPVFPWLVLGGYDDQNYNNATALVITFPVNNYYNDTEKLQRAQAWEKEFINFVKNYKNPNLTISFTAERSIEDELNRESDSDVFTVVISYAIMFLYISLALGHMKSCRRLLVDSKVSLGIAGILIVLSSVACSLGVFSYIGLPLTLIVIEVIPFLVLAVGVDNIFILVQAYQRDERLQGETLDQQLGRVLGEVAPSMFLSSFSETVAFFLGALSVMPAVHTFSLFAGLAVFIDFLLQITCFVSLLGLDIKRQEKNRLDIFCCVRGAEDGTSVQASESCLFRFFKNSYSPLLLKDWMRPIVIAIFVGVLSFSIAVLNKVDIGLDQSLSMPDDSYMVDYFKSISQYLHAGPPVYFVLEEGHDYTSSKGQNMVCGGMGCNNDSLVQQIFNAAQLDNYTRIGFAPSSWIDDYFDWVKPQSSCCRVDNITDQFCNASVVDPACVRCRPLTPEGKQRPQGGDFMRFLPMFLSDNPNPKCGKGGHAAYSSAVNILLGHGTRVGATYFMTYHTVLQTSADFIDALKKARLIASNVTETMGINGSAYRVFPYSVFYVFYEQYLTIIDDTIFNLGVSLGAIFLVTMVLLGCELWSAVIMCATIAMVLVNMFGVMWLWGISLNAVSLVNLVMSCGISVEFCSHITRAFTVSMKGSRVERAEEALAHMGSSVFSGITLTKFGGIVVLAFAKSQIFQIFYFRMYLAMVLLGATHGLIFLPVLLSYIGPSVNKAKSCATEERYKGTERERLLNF
Outline: (§1)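 HeLa cells were exposed to compound for 24 h; DMSO vehicle was 0.1% (v/v) final. They were then stained with 0.5 mg/mL filipin in PBS plus 10% FCS for 2 h at RT and imaged on a high-content imager.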

[5] = target: T1, NPC intracellular cholesterol transporter 1 (Homo sapiens); assay: Inhibition of NPC1 in human HeLa cells assessed as increase in cholesterol accumulation in subcellular localization at 1 uM incubated for 24 hrs by filipin-staining based immunofluorescence assay; assay type: cell-based; outline: as §1
[6] = Inhibition of Ebolavirus glycoprotein transfected in human Huh-7 cells cotransfected with HIV luciferase reporter vector expressing plasmid assessed as reduction in virus entry measured after 3 days by Bright-Glo luciferase assay; assay type: cell-based; details: Orthoebolavirus, Huh-7, 72 h
Outline: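 Huh7 cells were preincubated with varying compound concentrations for 1 h at 37 C. HIV-based luciferase reporter particles pseudotyped with EBOV GP were then added. Firefly luciferase activity was measured by Bright-Glo 3 days later.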

Row | Structure (SMILES) | CC50 at 72 h [1] [µM] | EC50 [2] [µM] | selectivity ratio [3] | inhibition [4] | inhibition [5] | EC50 [6] [µM]
1 | CN(C)CCOc1ccc(/C(=C(\CCCl)c2ccccc2)c2ccccc2)cc1 | 2.5 | 0.38 | 7 |  |  | 
2 | CCOP(=O)(Cc1cccc(COc2ccccc2OC2CCN(Cc3ccc4nc(-c5ccc(OC(F)(F)F)cc5)[nH]c4c3)CC2)c1)OCC | 4.23 | 1.97 | 2 |  |  | 
3 | CCOP(=O)(Cc1ccc(COc2ccccc2OC2CCN(Cc3ccc4nc(-c5ccc(C(F)(F)F)cc5)[nH]c4c3)CC2)cc1)OCC | 3.82 | 1.73 | 2 |  |  | 
4 | CCN(CC)CCO[C@H]1CC[C@@]2(C)C(=CC[C@@H]3[C@@H]2CC[C@]2(C)C(=O)CC[C@@H]32)C1 |  |  |  | Active |  | 
5 | CCOP(=O)(Cc1cccc(COc2ccccc2OC2CCN(Cc3ccc4nc(-c5ccccc5)[nH]c4c3)CC2)c1)OCC | 13.1 | 1.88 | 7 |  |  | 
6 | CCOP(=O)(Cc1cccc(COc2ccccc2CC2CCN(Cc3ccc4nc(-c5cccc(OC(F)(F)F)c5)[nH]c4c3)CC2)c1)OCC | 4.45 | 0.87 | 5 |  |  | 
7 | CCOP(=O)(Cc1ccc(COc2ccccc2CC2CCN(Cc3ccc4nc(-c5ccccc5)[nH]c4c3)CC2)cc1)OCC | 13.2 | 0.64 | 20 |  | Active | 1.35
8 | CCOP(=O)(Cc1cccc(COc2ccccc2CC2CCN(Cc3ccc4nc(-c5ccccc5)[nH]c4c3)CC2)c1)OCC | 9.17 | 0.93 | 10 |  | Active | 2.92
9 | CCOP(=O)(Cc1ccc(COc2ccccc2OC2CCN(Cc3ccc4nc(-c5ccc(OC(F)(F)F)cc5)[nH]c4c3)CC2)cc1)OCC | 4.2 | 1.19 | 4 |  |  | 
10 | CCOP(=O)(Cc1ccc(COc2ccccc2OC2CCN(Cc3ccc4nc(-c5ccccc5)[nH]c4c3)CC2)cc1)OCC | 14.7 | 2.95 | 5 |  |  | 
11 | CCOP(=O)(Cc1ccc(COc2ccccc2OC2CCN(Cc3ccc4nc(-c5cccc(C(F)(F)F)c5)[nH]c4c3)CC2)cc1)OCC | 100 | 29.7 | 3 |  |  | 
12 | CCOP(=O)(Cc1ccc(COc2ccccc2OC2CCN(Cc3ccc4nc(-c5cccc(OC(F)(F)F)c5)[nH]c4c3)CC2)cc1)OCC | 14.7 | 2.95 | 5 |  |  | 
